Source: ChEMBL document CHEMBL3351316, “Scaffold hopping approach on the route to selective tankyrase inhibitors” (Eur J Med Chem, 2014)
Calls of active or inactive are those of the source. The rule behind the calls is not given here.

Tests used:
[1] = Lipophilicity, log D of the compound at pH 7.4; assay type: physicochemical; conditions: buffer
[2] = biological target: T1, Poly [ADP-ribose] polymerase tankyrase-1 (Homo sapiens, UniProt O95271); assay: Inhibition of GST-tagged human recombinant TNKS1 incubated for 1 hr using NAD+, biotinylated NAD+ and activated DNA by luminescence based assay
T1 sequence (O95271 whole entry): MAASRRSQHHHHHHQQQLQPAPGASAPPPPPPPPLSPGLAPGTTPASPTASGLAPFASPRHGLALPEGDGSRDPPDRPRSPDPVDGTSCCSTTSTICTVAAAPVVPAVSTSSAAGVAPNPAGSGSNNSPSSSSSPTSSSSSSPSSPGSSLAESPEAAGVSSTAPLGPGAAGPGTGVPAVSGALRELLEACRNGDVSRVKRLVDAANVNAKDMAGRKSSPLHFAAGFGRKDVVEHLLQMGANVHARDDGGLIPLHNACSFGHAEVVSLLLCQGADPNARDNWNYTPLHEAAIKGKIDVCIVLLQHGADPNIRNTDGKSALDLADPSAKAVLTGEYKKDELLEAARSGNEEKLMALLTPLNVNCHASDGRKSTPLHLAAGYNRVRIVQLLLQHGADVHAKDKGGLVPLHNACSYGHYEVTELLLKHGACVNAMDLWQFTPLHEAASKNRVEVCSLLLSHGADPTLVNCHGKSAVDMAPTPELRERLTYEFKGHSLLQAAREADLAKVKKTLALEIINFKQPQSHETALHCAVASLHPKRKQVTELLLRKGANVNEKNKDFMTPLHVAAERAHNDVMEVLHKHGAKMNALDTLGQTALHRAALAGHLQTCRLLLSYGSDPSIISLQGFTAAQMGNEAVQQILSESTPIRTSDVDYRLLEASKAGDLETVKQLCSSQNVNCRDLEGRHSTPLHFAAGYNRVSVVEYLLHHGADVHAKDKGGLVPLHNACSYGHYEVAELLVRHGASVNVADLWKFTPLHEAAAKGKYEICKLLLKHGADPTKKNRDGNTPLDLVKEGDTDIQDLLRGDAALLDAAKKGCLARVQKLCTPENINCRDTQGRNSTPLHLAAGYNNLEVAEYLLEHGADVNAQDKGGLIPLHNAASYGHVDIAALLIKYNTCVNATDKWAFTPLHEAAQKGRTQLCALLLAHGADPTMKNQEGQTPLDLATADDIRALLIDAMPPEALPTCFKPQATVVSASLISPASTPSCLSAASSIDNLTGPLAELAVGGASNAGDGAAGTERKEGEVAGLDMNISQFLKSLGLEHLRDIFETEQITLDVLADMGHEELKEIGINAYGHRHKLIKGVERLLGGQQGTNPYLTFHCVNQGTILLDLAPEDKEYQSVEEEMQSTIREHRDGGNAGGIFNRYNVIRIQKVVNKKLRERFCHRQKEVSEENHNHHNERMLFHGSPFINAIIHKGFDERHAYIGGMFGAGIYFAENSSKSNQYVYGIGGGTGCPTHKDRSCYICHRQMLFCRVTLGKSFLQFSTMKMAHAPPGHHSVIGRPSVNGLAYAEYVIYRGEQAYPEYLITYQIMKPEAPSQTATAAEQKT

[3] = biological target: T2, Poly [ADP-ribose] polymerase tankyrase-2 (Homo sapiens, UniProt Q9H2K2); assay: Inhibition of GST-tagged human recombinant TNKS2 incubated for 1 hr using NAD+, biotinylated NAD+ and activated DNA by luminescence based assay
T2 sequence (Q9H2K2 whole entry): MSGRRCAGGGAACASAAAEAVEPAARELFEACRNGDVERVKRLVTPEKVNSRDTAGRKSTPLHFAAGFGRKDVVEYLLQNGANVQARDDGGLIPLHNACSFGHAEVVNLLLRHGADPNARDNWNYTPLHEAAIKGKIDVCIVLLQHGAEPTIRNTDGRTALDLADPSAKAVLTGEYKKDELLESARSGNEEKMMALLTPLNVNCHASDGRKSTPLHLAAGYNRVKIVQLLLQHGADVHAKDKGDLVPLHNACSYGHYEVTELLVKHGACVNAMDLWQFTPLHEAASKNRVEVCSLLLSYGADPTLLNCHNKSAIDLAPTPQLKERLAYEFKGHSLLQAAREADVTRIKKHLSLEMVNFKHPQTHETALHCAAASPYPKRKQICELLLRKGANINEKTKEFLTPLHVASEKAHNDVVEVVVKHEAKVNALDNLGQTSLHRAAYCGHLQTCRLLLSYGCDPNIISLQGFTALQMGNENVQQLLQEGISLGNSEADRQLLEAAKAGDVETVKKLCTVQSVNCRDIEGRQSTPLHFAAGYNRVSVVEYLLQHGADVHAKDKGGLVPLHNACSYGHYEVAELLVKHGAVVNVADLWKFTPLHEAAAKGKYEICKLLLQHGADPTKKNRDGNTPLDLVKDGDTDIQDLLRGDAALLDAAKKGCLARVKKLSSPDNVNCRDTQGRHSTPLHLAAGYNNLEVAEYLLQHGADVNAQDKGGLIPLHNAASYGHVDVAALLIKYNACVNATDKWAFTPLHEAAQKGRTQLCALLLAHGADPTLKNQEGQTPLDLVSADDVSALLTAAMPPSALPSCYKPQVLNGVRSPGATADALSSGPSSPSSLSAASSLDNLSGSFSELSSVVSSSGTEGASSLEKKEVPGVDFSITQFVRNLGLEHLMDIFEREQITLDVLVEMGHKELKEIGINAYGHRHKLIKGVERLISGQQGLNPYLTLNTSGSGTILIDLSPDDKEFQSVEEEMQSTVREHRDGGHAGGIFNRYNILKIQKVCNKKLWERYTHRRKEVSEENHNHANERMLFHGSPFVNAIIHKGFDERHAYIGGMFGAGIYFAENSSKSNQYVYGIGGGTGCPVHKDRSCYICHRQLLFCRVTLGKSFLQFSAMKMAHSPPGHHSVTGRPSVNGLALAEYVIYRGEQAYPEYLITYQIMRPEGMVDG

[4] = biological target: Poly [ADP-ribose] polymerase 2 (Homo sapiens) (UniProt Q9UGN5); assay: Inhibition of human recombinant PARP2 incubated for 1 hr using histone substrate at 10 uM by luminescence based assay
Summary of the method: (§1)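 Recombinant PARP enzyme reactions were run in duplicate for 1 h at rt on histone-coated plates in Tris·HCl pH 8.0 buffer with NAD+, biotinylated NAD+ and activated DNA. Detection used streptavidin-HRP for 30 min at rt, then a chemiluminescent developer. % inhibition = 100 − % activity, scaled between the no-compound (100%) and no-enzyme (0%) signals.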

RKO = assay: Growth inhibition of Wnt-negative human RKO cells at 1 uM to 10 uM; assay type: functional, cell-based
[5] = biological target: Protein mono-ADP-ribosyltransferase PARP6 (Homo sapiens) (UniProt Q2NL67); assay: Inhibition of human recombinant PARP6 at 10 uM incubated for 1 hr using NAD+, biotinylated NAD+ and activated DNA by luminescence based assay; summary of the method: as §1
[6] = biological target: Protein mono-ADP-ribosyltransferase PARP14 (Homo sapiens) (UniProt Q460N5); assay: Inhibition of human recombinant PARP14 at 10 uM incubated for 1 hr using NAD+, biotinylated NAD+ and activated DNA by luminescence based assay; summary of the method: as §1
Protein mono-ADP-ribosyltransferase PARP14 (Homo sapiens), sequence (Q460N5 whole entry): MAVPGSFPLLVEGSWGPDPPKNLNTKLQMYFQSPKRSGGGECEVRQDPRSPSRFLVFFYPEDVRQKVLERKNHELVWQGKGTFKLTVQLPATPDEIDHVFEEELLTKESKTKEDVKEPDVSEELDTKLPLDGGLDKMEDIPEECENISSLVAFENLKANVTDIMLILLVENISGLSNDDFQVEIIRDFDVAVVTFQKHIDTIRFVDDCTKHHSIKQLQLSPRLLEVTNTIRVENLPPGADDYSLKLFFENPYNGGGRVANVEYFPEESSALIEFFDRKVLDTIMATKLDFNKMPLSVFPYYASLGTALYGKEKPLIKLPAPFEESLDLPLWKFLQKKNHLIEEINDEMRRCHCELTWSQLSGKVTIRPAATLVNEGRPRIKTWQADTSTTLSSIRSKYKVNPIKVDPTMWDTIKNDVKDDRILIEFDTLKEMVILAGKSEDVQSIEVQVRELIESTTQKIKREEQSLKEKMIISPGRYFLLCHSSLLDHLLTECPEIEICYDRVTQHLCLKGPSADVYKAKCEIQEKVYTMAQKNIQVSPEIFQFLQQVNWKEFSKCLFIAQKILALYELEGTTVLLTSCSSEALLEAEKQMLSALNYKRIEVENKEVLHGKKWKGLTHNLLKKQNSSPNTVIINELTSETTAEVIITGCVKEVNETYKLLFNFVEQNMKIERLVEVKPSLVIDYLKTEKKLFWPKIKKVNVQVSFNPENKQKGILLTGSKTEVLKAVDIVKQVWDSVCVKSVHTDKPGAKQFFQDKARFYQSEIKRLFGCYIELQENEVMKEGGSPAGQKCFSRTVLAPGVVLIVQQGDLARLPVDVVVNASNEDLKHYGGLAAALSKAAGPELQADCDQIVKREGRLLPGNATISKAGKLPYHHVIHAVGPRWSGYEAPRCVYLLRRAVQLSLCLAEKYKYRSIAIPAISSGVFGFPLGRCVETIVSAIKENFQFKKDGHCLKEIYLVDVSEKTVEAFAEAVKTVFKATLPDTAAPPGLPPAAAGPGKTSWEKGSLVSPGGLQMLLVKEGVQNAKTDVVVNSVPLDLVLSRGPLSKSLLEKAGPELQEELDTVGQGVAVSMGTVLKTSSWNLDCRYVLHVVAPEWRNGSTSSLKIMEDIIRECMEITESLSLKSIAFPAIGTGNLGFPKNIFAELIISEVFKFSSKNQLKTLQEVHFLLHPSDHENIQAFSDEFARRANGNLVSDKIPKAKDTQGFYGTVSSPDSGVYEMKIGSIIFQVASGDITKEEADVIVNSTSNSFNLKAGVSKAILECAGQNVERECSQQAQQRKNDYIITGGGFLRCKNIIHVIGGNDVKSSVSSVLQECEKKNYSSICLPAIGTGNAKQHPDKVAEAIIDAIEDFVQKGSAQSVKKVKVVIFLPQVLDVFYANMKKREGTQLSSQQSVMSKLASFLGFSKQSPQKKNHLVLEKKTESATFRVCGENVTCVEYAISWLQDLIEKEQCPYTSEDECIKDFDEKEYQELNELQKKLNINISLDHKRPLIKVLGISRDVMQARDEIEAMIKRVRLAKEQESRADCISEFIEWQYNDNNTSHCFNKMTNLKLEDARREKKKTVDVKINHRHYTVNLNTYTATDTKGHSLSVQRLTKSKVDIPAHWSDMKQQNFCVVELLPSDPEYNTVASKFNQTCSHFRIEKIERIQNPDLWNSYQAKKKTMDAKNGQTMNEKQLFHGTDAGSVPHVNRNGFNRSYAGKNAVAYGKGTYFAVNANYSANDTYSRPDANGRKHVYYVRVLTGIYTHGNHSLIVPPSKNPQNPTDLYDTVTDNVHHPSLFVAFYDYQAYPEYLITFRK

Protein mono-ADP-ribosyltransferase PARP6 (Homo sapiens), sequence (Q2NL67 whole entry): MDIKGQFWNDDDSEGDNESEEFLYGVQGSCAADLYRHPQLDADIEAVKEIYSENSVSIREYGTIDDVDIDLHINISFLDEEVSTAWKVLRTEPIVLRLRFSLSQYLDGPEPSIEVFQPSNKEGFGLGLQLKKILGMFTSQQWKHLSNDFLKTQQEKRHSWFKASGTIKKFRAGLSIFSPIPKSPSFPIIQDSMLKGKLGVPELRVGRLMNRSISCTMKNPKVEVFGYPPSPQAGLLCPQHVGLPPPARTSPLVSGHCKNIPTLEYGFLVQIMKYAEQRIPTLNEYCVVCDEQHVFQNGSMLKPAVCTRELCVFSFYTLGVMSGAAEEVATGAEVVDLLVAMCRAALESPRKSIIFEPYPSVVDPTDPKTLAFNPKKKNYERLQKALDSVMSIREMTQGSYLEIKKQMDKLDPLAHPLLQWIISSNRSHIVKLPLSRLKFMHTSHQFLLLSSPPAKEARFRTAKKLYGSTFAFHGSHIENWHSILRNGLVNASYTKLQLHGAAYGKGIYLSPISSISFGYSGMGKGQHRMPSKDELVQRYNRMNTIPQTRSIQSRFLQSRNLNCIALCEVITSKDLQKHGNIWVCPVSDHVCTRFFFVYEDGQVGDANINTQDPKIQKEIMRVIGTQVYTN
Poly [ADP-ribose] polymerase 2 (Homo sapiens), sequence (Q9UGN5 whole entry): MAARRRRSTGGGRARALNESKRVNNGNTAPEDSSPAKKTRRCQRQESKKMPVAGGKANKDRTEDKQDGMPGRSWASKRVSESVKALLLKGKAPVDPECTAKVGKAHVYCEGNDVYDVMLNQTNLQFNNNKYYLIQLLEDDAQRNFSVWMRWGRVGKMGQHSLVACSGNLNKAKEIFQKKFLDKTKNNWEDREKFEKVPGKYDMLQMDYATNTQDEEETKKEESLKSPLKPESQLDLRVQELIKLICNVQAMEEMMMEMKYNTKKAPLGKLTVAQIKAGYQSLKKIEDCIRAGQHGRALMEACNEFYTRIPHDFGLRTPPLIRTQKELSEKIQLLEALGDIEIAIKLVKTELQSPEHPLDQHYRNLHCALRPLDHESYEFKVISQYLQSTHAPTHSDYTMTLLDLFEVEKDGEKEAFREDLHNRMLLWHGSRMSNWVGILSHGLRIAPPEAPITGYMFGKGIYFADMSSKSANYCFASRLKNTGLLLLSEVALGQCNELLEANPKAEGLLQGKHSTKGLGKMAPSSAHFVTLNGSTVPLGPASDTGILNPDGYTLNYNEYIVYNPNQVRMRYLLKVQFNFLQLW

CC(C)(C)c1ccc(-c2nc3c(sc4ccccc43)c(=O)[nH]2)cc1
logD [1]: 5.16
IC50 [2]: 21.3 nM
IC50 [3]: 28.6 nM
inhibition [4]: 0%
growth inhibition (GI) (RKO): inactive
inhibition [5]: 6%
inhibition [6]: 0%
